How the values were obtained:
Assay type in all cases: functional
[1] = test system: KM12; test: Growth inhibition of human KM12 cells incubated for 48 hrs by sulforhodamine B assay; conditions: KM12, 48 h
In short: (§1)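 NCI 60-cell-line panel, standard protocol. Cells exposed to compound for two days, growth read by sulforhodamine B staining. Tested at five 10-fold dilutions, top concentration 100 µM, to give dose-response curves.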

[2] = test system: A549; test: Growth inhibition of human A549/ATCC cells incubated for 48 hrs by sulforhodamine B assay; conditions: A549, 48 h; in short: as §1
[3] = test system: A498; test: Growth inhibition of human A498 cells assessed as cell growth at 10 uM incubated for 48 hrs by sulforhodamine B assay relative to control; conditions: A498, 48 h, read-out: Activity
[4] = Growth inhibition of human Caki1 cells incubated for 48 hrs by sulforhodamine B assay; conditions: CAKI-1, 48 h; in short: as §1
[5] = Growth inhibition of human HOP92 cells assessed as cell growth at 10 uM incubated for 48 hrs by sulforhodamine B assay relative to control; conditions: HOP-92, 48 h, read-out: Activity
In short: (§2)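 Single-dose screen in the NCI 60-cell-line panel at one final concentration of 10 µM. Two-day drug exposure with a sulforhodamine B endpoint. Values are growth percent for each cell line.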

[6] = test system: MDA-MB-231; test: Growth inhibition of human MDA-MB-231 cells assessed as cell growth at 10 uM incubated for 48 hrs by sulforhodamine B assay relative to control; conditions: MDA-MB-231, 48 h, read-out: Activity
In short: (§3)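 Run in the standard NCI 60-cell-line screen. Cells were exposed to drug for two days, and the read-out was sulforhodamine B staining. Compound was tested at a single final concentration of 10 µM in every line, and results are reported as growth percent.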

[7] = test system: KM12; test: Growth inhibition of human KM12 cells assessed as cell growth at 10 uM incubated for 48 hrs by sulforhodamine B assay relative to control; conditions: KM12, 48 h, read-out: Activity; in short: as §3
[8] = test system: NCI-H522; test: Growth inhibition of human NCI-H522 cells incubated for 48 hrs by sulforhodamine B assay; conditions: NCI-H522, 48 h; in short: as §1
[9] = Growth inhibition of human RXF393 cells incubated for 48 hrs by sulforhodamine B assay; conditions: RXF 393, 48 h
In short: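 Run in the NCI 60-cell-line protocol, with 2-day drug exposure and sulforhodamine B read-out. Dose-response testing used five 10-fold dilutions starting from a high concentration of 100 µM.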

[10] = Growth inhibition of human UO31 cells assessed as cell growth at 10 uM incubated for 48 hrs by sulforhodamine B assay relative to control; conditions: UO-31, 48 h, read-out: Activity
In short: (§4)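 NCI 60-cell line standard protocol, one-dose screen: single final concentration 10 µM, 2-day drug exposure, sulforhodamine B (SRB) endpoint; read-out is growth percent relative to untreated control.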

[11] = Growth inhibition of human SF268 cells assessed as cell growth at 10 uM incubated for 48 hrs by sulforhodamine B assay relative to control; conditions: SF-268, 48 h, read-out: Activity; in short: as §3
[12] = Growth inhibition of human OVCAR8 cells incubated for 48 hrs by sulforhodamine B assay; conditions: OVCAR-8, 48 h; in short: as §1
[13] = test system: U-251; test: Growth inhibition of human U251 cells assessed as cell growth at 10 uM incubated for 48 hrs by sulforhodamine B assay relative to control; conditions: U-251, 48 h, read-out: Activity; in short: as §4
[14] = Growth inhibition of human LOXIMVI cells assessed as cell growth at 10 uM incubated for 48 hrs by sulforhodamine B assay relative to control; conditions: LOX IMVI, read-out: Activity; in short: as §2
[15] = Growth inhibition of human Caki1 cells assessed as cell growth at 10 uM incubated for 48 hrs by sulforhodamine B assay relative to control; conditions: CAKI-1, 48 h, read-out: Activity; in short: as §3
[16] = test system: T47D; test: Growth inhibition of human T47D cells incubated for 48 hrs by sulforhodamine B assay
In short: (§5)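 Tested in the standard NCI 60-cell-line protocol with two-day drug exposure and a sulforhodamine B endpoint. Compounds were first screened at a single final concentration of 10 µM, reported as growth percent. They were then run as five 10-fold dilutions starting from a high concentration of 100 µM to give dose-response curves.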

[17] = test system: NCI-H23; test: Growth inhibition of human NCI-H23 cells incubated for 48 hrs by sulforhodamine B assay; conditions: NCI-H23, 48 h; in short: as §1
[18] = Growth inhibition of human SNB19 cells assessed as cell growth at 10 uM incubated for 48 hrs by sulforhodamine B assay relative to control; conditions: SNB-19, 48 h, read-out: Activity; in short: as §3
[19] = Growth inhibition of human HCT116 cells incubated for 48 hrs by sulforhodamine B assay; conditions: HCT-116, 48 h; in short: as §1
[20] = Growth inhibition of human HCC2998 cells incubated for 48 hrs by sulforhodamine B assay; conditions: HCC 2998, 48 h; in short: as §1
[21] = test system: SK-MEL-2; test: Growth inhibition of human SK-MEL-2 cells assessed as cell growth at 10 uM incubated for 48 hrs by sulforhodamine B assay relative to control; conditions: SK-MEL-2, 48 h, read-out: Activity; in short: as §3
[22] = Growth inhibition of human PC3 cells assessed as cell growth at 10 uM incubated for 48 hrs by sulforhodamine B assay relative to control; conditions: PC-3, 48 h, read-out: Activity; in short: as §3
[23] = test system: NCI-H226; test: Growth inhibition of human NCI-H226 cells incubated for 48 hrs by sulforhodamine B assay; conditions: NCI-H226, 48 h; in short: as §1
[24] = Growth inhibition of human DU145 cells assessed as cell growth at 10 uM incubated for 48 hrs by sulforhodamine B assay relative to control; conditions: DU-145, 48 h, read-out: Activity; in short: as §3
[25] = Growth inhibition of human UACC62 cells assessed as cell growth at 10 uM incubated for 48 hrs by sulforhodamine B assay relative to control; conditions: UACC-62, 48 h, read-out: Activity; in short: as §4
[26] = Growth inhibition of human Hs 578T cells incubated for 48 hrs by sulforhodamine B assay
[27] = test system: SN12C; test: Growth inhibition of human SN12C cells incubated for 48 hrs by sulforhodamine B assay; in short: as §5
[28] = Growth inhibition of human MOLT4 cells assessed as cell growth at 10 uM incubated for 48 hrs by sulforhodamine B assay relative to control; conditions: MOLT-4, 48 h, read-out: Activity; in short: as §3
[29] = read-out: pLC50 (the source's name) (converted)

Q: Which GI50 [1] does the source give for `CC(C)[C@@]12C[C@@H](NC(=O)CO)[C@@](C)(O1)[C@@H]1CC[C@@H](C)[C@H]1[C@@H]2OC(=O)/C=C/c1ccccc1` here?
A: 20 µM

Q: What about the LC50 [1] of the same compound?
A: > 50.1 µM

Q: And the TGI ([1]; read-out: pTGI (converted))?
A: > 50.1 µM

Q: What about the GI50 [2] of the same compound?
A: 13.5 µM

Q: What about the LC50 [2] of the same compound?
A: > 50.1 µM

Q: And the TGI ([2]; read-out: pTGI (converted))?
A: > 50.1 µM

Q: And the growth at 10 µM [3]?
A: -15.2%

Q: What about the GI50 [4] of the same compound?
A: 9.55 µM

Q: What about the LC50 [4] of the same compound?
A: > 50.1 µM

Q: What about the TGI ([4]; read-out: pTGI (converted)) of the same compound?
A: > 50.1 µM

Q: And the growth at 10 µM [5]?
A: 88.6%

Q: What about the growth at 10 µM [6] of the same compound?
A: 97.2%

Q: What about the growth at 10 µM [7] of the same compound?
A: 111%

Q: And the GI50 [8]?
A: 19.1 µM

Q: What about the LC50 [8] of the same compound?
A: > 50.1 µM

Q: And the TGI ([8]; read-out: pTGI (converted))?
A: > 50.1 µM

Q: What about the GI50 [9] of the same compound?
A: 2.09 µM

Q: What about the CC50 [9, 29] of the same compound?
A: > 50.1 µM

Q: And the TGI ([9]; read-out: pTGI (converted))?
A: 24.5 µM

Q: And the growth at 10 µM [10]?
A: 57.2%

Q: What about the growth at 10 µM [11] of the same compound?
A: 84.4%

Q: And the GI50 [12]?
A: 4.79 µM

Q: What about the LC50 (concentration killing 50% of cells) [12] of the same compound?
A: > 50.1 µM

Q: And the TGI ([12]; read-out: pTGI (converted))?
A: > 50.1 µM

Q: What about the growth at 10 µM [13] of the same compound?
A: 92.3%

Q: And the growth at 10 µM [14]?
A: 102%

Q: What about the growth at 10 µM [15] of the same compound?
A: 61.1%

Q: And the GI50 [16]?
A: 19.1 µM

Q: And the CC50 [16, 29]?
A: > 50.1 µM

Q: What about the TGI ([16]; read-out: pTGI (converted)) of the same compound?
A: > 50.1 µM

Q: What about the GI50 [17] of the same compound?
A: 14.8 µM

Q: And the LC50 [17]?
A: > 50.1 µM

Q: And the TGI ([17]; read-out: pTGI (converted))?
A: > 50.1 µM

Q: And the growth at 10 µM [18]?
A: 103%

Q: And the GI50 [19]?
A: 10.7 µM

Q: What about the LC50 [19] of the same compound?
A: > 50.1 µM

Q: What about the TGI ([19]; read-out: pTGI (converted)) of the same compound?
A: 38 µM

Q: What about the GI50 [20] of the same compound?
A: 15.8 µM

Q: And the LC50 [20]?
A: > 50.1 µM

Q: And the TGI ([20]; read-out: pTGI (converted))?
A: > 50.1 µM

Q: What about the growth at 10 µM [21] of the same compound?
A: 101%

Q: What about the growth at 10 µM [22] of the same compound?
A: 77.5%

Q: What about the GI50 [23] of the same compound?
A: 25.1 µM

Q: And the LC50 [23]?
A: > 50.1 µM

Q: And the TGI ([23]; read-out: pTGI (converted))?
A: > 50.1 µM

Q: What about the growth at 10 µM [24] of the same compound?
A: 110%

Q: What about the growth at 10 µM [25] of the same compound?
A: 92.1%

Q: And the GI50 ([26]; read-out: GI50)?
A: 0.832 µM

Q: And the GI50 ([26]; read-out: pGI50 (converted))?
A: 0.832 µM

Q: What about the CC50 [26, 29] of the same compound?
A: > 50.1 µM

Q: And the TGI ([26]; read-out: pTGI (converted))?
A: 3.39 µM

Q: What about the GI50 [27] of the same compound?
A: 10.7 µM

Q: What about the CC50 [27, 29] of the same compound?
A: > 50.1 µM

Q: What about the TGI ([27]; read-out: pTGI (converted)) of the same compound?
A: > 50.1 µM

Q: And the growth at 10 µM [28]?
A: 76%

Source: ChEMBL document CHEMBL3804761, “Synthesis of a stable and orally bioavailable englerin analogue” (Bioorg Med Chem Lett, 2016)
